Ten compounds from ChEMBL document CHEMBL1151774, “Synthesis and biological evaluation of new N-linked 5-triazolylmethyl oxazolidinones” (Eur J Med Chem, 2008) can be followed below.

Data set [1] has as its system Staphylococcus aureus. Briefly: Antimicrobial activity against Staphylococcus aureus ATCC 29213 after 16 to 18 hrs by agar dilution method. In kind it is functional. (In agar dilution, organisms are placed on agar that contains the substance at set levels.)
Data set [2] has as its system Staphylococcus aureus. In words: Antimicrobial activity against methicillin-susceptible Staphylococcus aureus after 16 to 18 hrs by agar dilution method. In kind it is functional.
The next data set concerns Streptococcus pneumoniae. In words: Antimicrobial activity against sStreptococcus pneumoniae after 16 to 18 hrs by agar dilution method. In kind it is functional.
Another data set has as its system Enterococcus faecalis. Briefly: Antimicrobial activity against Enterococcus faecalis after 16 to 18 hrs by agar dilution method. In kind it is functional.
The test system of data set [3] is Staphylococcus aureus. In words: Antimicrobial activity against methicillin-resistant Staphylococcus aureus after 16 to 18 hrs by agar dilution method. In kind it is functional.
Data set [4] can be described thus: Elimination half life in Sprague-Dawley rat at 10 mg/kg, po. In kind it is ADME, organism-based. The arrangement: dose 10 mg/kg, route oral. Particulars: in vivo, read-out: beta t1/2 (converted). The procedure, abridged:
(§1)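 Single dose given orally (10 or 50 mg/kg) or intravenously (10 mg/kg). Serial 300 µL blood samples were taken from the retrobulbar vein. Plasma was quantified by LC-MS. Parameters came from mean plasma concentration by non-compartmental analysis. F is absolute oral bioavailability, assuming linear pharmacokinetics.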

A short description of data set [5]: Tmax in Sprague-Dawley rat at 10 mg/kg, po. In kind it is ADME, organism-based. Also on record: dose 10 mg/kg, route oral. Particulars: in vivo. The procedure, abridged: as §1
Data set [6] in a line: Oral bioavailability in Sprague-Dawley rat at 10 mg/kg. In kind it is ADME, organism-based. The conditions noted are these: in vivo. The procedure, abridged:
as §1

Data set [7] in a line: Elimination half life in Sprague-Dawley rat at 10 mg/kg, iv. In kind it is ADME, organism-based. The arrangement: dose 10 mg/kg, route intravenous. The conditions noted are these: in vivo, read-out: beta t1/2 (converted). The procedure, abridged:
as §1

Data set [8] in a line: Elimination half life in Sprague-Dawley rat at 50 mg/kg, po. In kind it is ADME, organism-based. The arrangement: dose 50 mg/kg, route oral. Particulars: in vivo, read-out: beta t1/2 (converted). The procedure, abridged: as §1
Data set [9] concerns Staphylococcus aureus. In words: Antimicrobial activity against methicillin-resistant Staphylococcus aureus 05-2 infected in iv dosed KunMing SPF mouse. In kind it is functional. The procedure, abridged:
(§2)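 Mice given a lethal systemic infection by intraperitoneal injection of the MLD inoculum of MRSA 05-2. Compound dosed orally or by i.v. injection in 0.9% NaCl immediately and 4 h post-infection. ED50 (dose curing 50% of infected mice) calculated by the Bliss method on day 7 post-infection, with 95% confidence ranges.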

A short description of data set [10]: Clearance in Sprague-Dawley rat at 10 mg/kg, iv. In kind it is ADME, organism-based. The arrangement: dose 10 mg/kg, route intravenous. Particulars: in vivo. The procedure, abridged: as §1
The nature of data set [11]: Clearance in Sprague-Dawley rat at 50 mg/kg, po. In kind it is ADME, organism-based. The arrangement: dose 50 mg/kg, route oral. The conditions noted are these: in vivo. The procedure, abridged:
as §1

The nature of data set [12]: AUC (0 to infinity) in Sprague-Dawley rat at 10 mg/kg, iv. Also on record: time infinity, dose 10 mg/kg, route intravenous. Particulars: plasma. In kind it is ADME, organism-based. The procedure, abridged: as §1
The nature of data set [13]: AUC (0 to infinity) in Sprague-Dawley rat at 50 mg/kg, po. In kind it is ADME, organism-based, Plasma. The arrangement: time infinity, dose 50 mg/kg, route oral. The conditions noted are these: Sprague-Dawley, plasma. The procedure, abridged:
as §1

The nature of data set [14]: Tmax in Sprague-Dawley rat at 50 mg/kg, po. In kind it is ADME, organism-based. Particulars: in vivo. Also on record: dose 50 mg/kg, route oral. The procedure, abridged: as §1
Data set [15] deals with Staphylococcus aureus. Briefly: Antimicrobial activity against methicillin-resistant Staphylococcus aureus 05-2 infected in po dosed KunMing SPF mouse. In kind it is functional. Summed up:
as §2

Data set [16] in a line: AUC (0 to infinity) in Sprague-Dawley rat at 10 mg/kg, po. Also on record: time infinity, dose 10 mg/kg, route oral. The conditions noted are these: Sprague-Dawley, plasma. In kind it is ADME, organism-based, Plasma. The procedure, abridged:
as §1

A short description of data set [17]: Cmax in Sprague-Dawley rat at 50 mg/kg, po. In kind it is ADME, organism-based. The arrangement: dose 50 mg/kg, route oral. Particulars: in vivo. The procedure, abridged:
as §1

Data set [18] can be described thus: Cmax in Sprague-Dawley rat at 10 mg/kg, po. In kind it is ADME, organism-based. The arrangement: dose 10 mg/kg, route oral. The conditions noted are these: in vivo. Summed up: as §1
A short description of data set [19]: Clearance in Sprague-Dawley rat at 10 mg/kg, po. The conditions noted are these: in vivo. In kind it is ADME, organism-based. The arrangement: dose 10 mg/kg, route oral. The procedure, abridged: as §1

In brackets after ≈: the same amount, converted by molar mass.

`O=C1O[C@@H](Cn2ccnn2)CN1c1ccc(N2CCN(Cc3ccsc3)CC2)c(F)c1`: the minimum inhibitory concentration (MIC) was 0.06 µg/mL (≈ 0.136 µM) against Staphylococcus aureus [1]; 0.06 µg/mL (≈ 0.136 µM) in the data set on Staphylococcus aureus [2]; 0.5 µg/mL (≈ 1.13 µM) in the data set on Streptococcus pneumoniae; 1 µg/mL (≈ 2.26 µM) with Enterococcus faecalis; 1 µg/mL (≈ 2.26 µM) in the data set on Staphylococcus aureus [3].
In the case of `O=C1O[C@@H](Cn2ccnn2)CN1c1ccc(N2CCN(Cc3ccc(Br)s3)CC2)c(F)c1`, the MIC came out at 0.06 µg/mL (≈ 0.115 µM) in the data set on Staphylococcus aureus [1]; 0.06 µg/mL (≈ 0.115 µM) in the data set with Staphylococcus aureus [2]; 0.5 µg/mL (≈ 0.959 µM) in the data set with Streptococcus pneumoniae; 1 µg/mL (≈ 1.92 µM) with Enterococcus faecalis; 0.5 µg/mL (≈ 0.959 µM) against Staphylococcus aureus [3].
As for `O=C1O[C@@H](Cn2ccnn2)CN1c1ccc(N2CCN(Cc3cccc([N+](=O)[O-])c3)CC2)c(F)c1`, the half-life in data set [4] is 2.36 h; in data set [7] it was 2.95 h; in [8] it was 5.34 h. Also, the MIC against Staphylococcus aureus [1] was determined as 0.03 µg/mL (≈ 0.0623 µM); with Staphylococcus aureus [2] it was 0.06 µg/mL (≈ 0.125 µM); in the data set with Streptococcus pneumoniae, 0.5 µg/mL (≈ 1.04 µM); against Enterococcus faecalis it was 0.5 µg/mL (≈ 1.04 µM); in the data set with Staphylococcus aureus [3], 0.5 µg/mL (≈ 1.04 µM). Also, the Tmax in data set [5] was 1.4 h; in data set [14], 2.3 h. In [6], the bioavailability is 61.5%. Besides, the ED50 came to 11.2 mg/kg with Staphylococcus aureus [9] and 7.87 mg/kg in the data set on Staphylococcus aureus [15]. This compound also gave a clearance in data set [10] of 6.98 mL/min/kg. The figures for the CL/F in data set [11] and in data set [19] were 11.3 mL/min/kg and 11.7 mL/min/kg, respectively. Further, the AUC(0-inf) in [12] stood at 26200 ng·h/mL; in data set [13], 74500 ng·h/mL; in [16] it was 16100 ng·h/mL. Also, the peak concentration (Cmax) in data set [17] stood at 10800 ng/mL; in [18] it was 3240 ng/mL.
Turning to `Nc1ccccc1CN1CCN(c2ccc(N3C[C@H](Cn4ccnn4)OC3=O)cc2F)CC1`, the minimum inhibitory concentration (MIC) against Staphylococcus aureus [1] came to 0.125 µg/mL (≈ 0.277 µM); in the data set with Staphylococcus aureus [2], 0.125 µg/mL (≈ 0.277 µM); in the data set on Streptococcus pneumoniae it was 0.5 µg/mL (≈ 1.11 µM); against Enterococcus faecalis, 1 µg/mL (≈ 2.21 µM); against Staphylococcus aureus [3] it was 0.5 µg/mL (≈ 1.11 µM).
On to `O=C1O[C@@H](Cn2ccnn2)CN1c1ccc(N2CCN(Cc3cccs3)CC2)c(F)c1`, for which the minimum inhibitory concentration (MIC) against Staphylococcus aureus [1] worked out at 0.06 µg/mL (≈ 0.136 µM); in the data set with Staphylococcus aureus [2], 0.06 µg/mL (≈ 0.136 µM); in the data set on Streptococcus pneumoniae, 0.06 µg/mL (≈ 0.136 µM); in the data set with Enterococcus faecalis, 2 µg/mL (≈ 4.52 µM); in the data set with Staphylococcus aureus [3] it was 0.06 µg/mL (≈ 0.136 µM).
For `O=C1O[C@@H](Cn2ccnn2)CN1c1ccc(N2CCN(Cc3ccc(Cl)o3)CC2)c(F)c1`, the minimal inhibitory concentration (MIC) in the data set with Staphylococcus aureus [1] was determined as 0.125 µg/mL (≈ 0.271 µM); against Staphylococcus aureus [2] it was 0.125 µg/mL (≈ 0.271 µM); against Streptococcus pneumoniae, 1 µg/mL (≈ 2.17 µM); with Enterococcus faecalis, 2 µg/mL (≈ 4.34 µM); in the data set with Staphylococcus aureus [3], 1 µg/mL (≈ 2.17 µM).
In the case of `O=C1O[C@@H](Cn2ccnn2)CN1c1ccc(N2CCN(Cc3cccnc3)CC2)c(F)c1`, the minimal inhibitory concentration (MIC) worked out at 0.125 µg/mL (≈ 0.286 µM) in the data set with Staphylococcus aureus [1]; 0.125 µg/mL (≈ 0.286 µM) in the data set with Staphylococcus aureus [2]; 1 µg/mL (≈ 2.29 µM) in the data set with Streptococcus pneumoniae; 1 µg/mL (≈ 2.29 µM) in the data set on Enterococcus faecalis; 1 µg/mL (≈ 2.29 µM) against Staphylococcus aureus [3].
`Cc1ccc(CN2CCN(c3ccc(N4C[C@H](Cn5ccnn5)OC4=O)cc3F)CC2)o1`: the minimal inhibitory concentration (MIC) in the data set with Staphylococcus aureus [1] amounted to 0.125 µg/mL (≈ 0.284 µM); against Staphylococcus aureus [2], 0.125 µg/mL (≈ 0.284 µM); in the data set with Streptococcus pneumoniae, 2 µg/mL (≈ 4.54 µM); in the data set with Enterococcus faecalis, 2 µg/mL (≈ 4.54 µM); against Staphylococcus aureus [3], 1 µg/mL (≈ 2.27 µM).
Consider `Cc1ccsc1CN1CCN(c2ccc(N3C[C@H](Cn4ccnn4)OC3=O)cc2F)CC1`, for which the MIC in the data set on Staphylococcus aureus [1] is 1 µg/mL (≈ 2.19 µM); against Staphylococcus aureus [2], 1 µg/mL (≈ 2.19 µM); with Streptococcus pneumoniae, 4 µg/mL (≈ 8.76 µM); in the data set with Enterococcus faecalis, 4 µg/mL (≈ 8.76 µM); against Staphylococcus aureus [3] it was 4 µg/mL (≈ 8.76 µM).
Turning to `O=Cc1ccc(CN2CCN(c3ccc(N4C[C@H](Cn5ccnn5)OC4=O)cc3F)CC2)cc1`, the MIC against Staphylococcus aureus [1] amounted to 0.008 µg/mL (≈ 0.0172 µM); in the data set on Staphylococcus aureus [2], 1 µg/mL (≈ 2.15 µM); in the data set with Streptococcus pneumoniae it was 1 µg/mL (≈ 2.15 µM); against Enterococcus faecalis, 2 µg/mL (≈ 4.31 µM); against Staphylococcus aureus [3] it was 0.25 µg/mL (≈ 0.538 µM).

For orientation: MIC means the least concentration at which growth counts as inhibited. A higher MIC goes with weaker potency. Broadly, the Tmax is the time at which the peak concentration occurs. In general, bioavailability refers to dose-corrected exposure relative to a reference, in per cent. A higher bioavailability goes with good availability. The term ED50 denotes the dose at which the effect has come halfway, by size or by number of responders. A lower ED50 goes with greater potency. Broadly, the clearance is the volume of plasma or blood freed of the substance per unit of time. High values mean a high capacity for elimination, low ones a low capacity for elimination. By CL/F is commonly meant the apparent clearance, not corrected for the fraction that reaches the circulation. Usually AUC(0-inf) stands for the area under the concentration-time curve extrapolated to infinity. Read a high AUC(0-inf) as high exposure. For orientation: Cmax means the highest concentration seen after dosing.
